Assay outcomes from PubChem.
Compounds with a hit are over-represented: about 4.6% of the library has one in this group of screens.
WT yeast gro inh – growth inhibition of WT yeast, mitochondrial fusion screen; actives 2.1% (n = 190,000); inhibition, % at 10 µM; mitochondrial fusion phenotypic screen, WT strain; in the data active = inhibition above about 58%; tested in S. cerevisiae
NCF1 inh – inhibitors of human p47phox binding; inhibition, % at 24.7 µM; P14598; actives 0.53% (n = 220,000); p47phox/p22phox peptide binding, fluorescence polarization, 2 h;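 active = inhibition above about 30%, limit read from the data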;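 note: 0% = p47phox with labelled peptide and 100% = labelled peptide alone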
Target sequence (P14598 whole entry, looked up): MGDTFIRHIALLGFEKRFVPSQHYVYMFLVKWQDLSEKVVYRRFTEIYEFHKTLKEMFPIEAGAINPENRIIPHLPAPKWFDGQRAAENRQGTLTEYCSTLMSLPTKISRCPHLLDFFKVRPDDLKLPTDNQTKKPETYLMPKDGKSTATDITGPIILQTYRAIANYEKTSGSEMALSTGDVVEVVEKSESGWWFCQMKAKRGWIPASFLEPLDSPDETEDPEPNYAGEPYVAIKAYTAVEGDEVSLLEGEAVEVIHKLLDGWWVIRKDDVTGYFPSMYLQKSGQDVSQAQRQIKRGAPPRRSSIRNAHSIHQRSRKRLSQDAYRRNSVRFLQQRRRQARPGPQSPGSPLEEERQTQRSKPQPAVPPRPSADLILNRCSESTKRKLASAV
Arbovirus anti – blocks arbovirus infection; arbovirus infection cell-based antiviral screen; actives 0.37% (n = 200,000); AID 1251; inhibition, % at 10 µM; in the data active = inhibition above about 30%
Calb biofilm kill – mixture kills Candida albicans biofilm cells. C. albicans biofilm persisters + clotrimazole, fluorescence viability; primary screen in compound mixtures of four per well. inhibition, % at 7.6 µM. actives 0.02% (n = 120,000). AID 1242;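 active = inhibition above 30.3% in the primary screen of four-compound pools, then above 30% when the compound was retested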;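 note: compounds exposed to preformed 24 h biofilms for 48 h; 0% = untreated biofilm control and 100% = clotrimazole plus chlorhexidine kill blank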
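Test system: C. albicans biofilms. Buffer or medium: RPMI/MOPS medium, pH 7.0. Timing: 48 h compound exposure at 37 °C. Technique: Alamar Blue fluorescence. Evaluation: percent inhibition of biofilm viability.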
Hck-Nef inh – blocks Nef-activated human Hck kinase; inhibition, % at 20 µM; Recombinant Hck-YEEI plus Nef, Z-Lyte FRET kinase assay; actives 0.68% (n = 220,000); AID 463187; P08631;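 active = Hck-Nef kinase inhibition above about 50%, limit read from the data; inactive = inhibition below that limit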;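 note: 0% = DMSO with Hck plus Nef and 100% = Hck alone without Nef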
RAM inhibit – inhibitors of the yeast RAM network; S. cerevisiae dse1pr::URA3 reporter, 5-FOA growth OD615, 2 d; analog-sensitive cbk1-as2 kinase mutant strain; inhibition, % at 50 µM; actives 1.8% (n = 190,000);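 active = inhibition above a set limit, 3 SD over mean compound inhibition, cut at about 8.4% in these data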;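 note: 0% = DMSO-only wells with no growth and 100% = 10 µM 1-NA-PP1 full growth; inhibition rescues growth on 5-FOA so higher OD means more RAM inhibition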
Active calls of the source: *; . = not tested or not shown.

SMILES	WT yeast gro inh	NCF1 inh	Arbovirus anti	Calb biofilm kill	Hck-Nef inh	RAM inhibit
S=C(NCc1ccco1)Nc1cc(-c2ccccc2)[nH]n1	64.2*	-24.8	3.8	13.2	34.4	0.3
CNC(=S)N1CCN(C(c2ccccc2)c2ccccc2)CC1	70.3*	-0.8	-7.7	23.9	10.4	1.2
OC(COCc1cccs1)CN1CCN(c2cccc(Cl)c2)CC1 (centres undefined)	-17.9	-1.8	-8.7	19.4	2.6	0.5
CCCCCC1CC(CC(=O)NC(=S)Nc2ccccc2Cl)C(=O)O1 (centres undefined)	61.0*	0.2	5.8	23.1	18.2	3.6
CCCCOc1ccc(C(O)C(CN2CCOCC2)c2ccccc2)cc1 (centres undefined)	.	-5.1	.	27.4	15.1	.
CS/C(=C(/C#N)S(=O)(=O)c1ccc(Cl)cc1)N1CCOCC1	.	-0.1	.	-1.8	10.9	.
Cc1nn(Cc2ccccc2)c(C)c1NC(=O)Cn1nc([N+](=O)[O-])c(Cl)c1C	0.4	-4.9	12.7	.	0.2	-0.1
O=C(NC1(N2CCOCC2)CC1)c1ccc(Cl)cc1	.	-7.3	.	3.3	6.8	.
Cc1cc(N2CC(C)OC(C)C2)nc(C(C)C)n1 (centres undefined)	-13.1	6.8	4.3	20.1	2.7	0.6
COc1ccc(NC(=S)N(CCc2c(C)[nH]c3ccc(C)cc23)Cc2ccco2)cc1	68.7*	-21.5	4.0	5.1	1.8	2.0
CC(C)OC(=O)C(C(=O)C(F)(F)F)c1cc(NS(=O)(=O)c2ccc3ccccc3c2)c2ccccc2c1O (centres undefined)	62.5*	-29.0	-16.4	8.8	0.0	4.9
CCOc1ccc(N=Nc2cc(C(C)C)ccc2O)cc1	13.9	4.9	11.8	12.0	4.5	10.1*
COc1ccc(C(C)=O)cc1CSc1nnc(Nc2c(C)cccc2C)s1	25.4	-5.5	-3.3	7.7	0.8	4.3
O=C(CSc1ncnc2nc[nH]c12)c1ccc(Cl)cc1	8.5	.	-0.2	.	.	.
COc1ccc(-c2noc(N(C)CC(=O)Nc3cccc(C(F)(F)F)c3)n2)cc1	64.6*	-17.3	7.1	.	0.7	10.5*
COc1ccc(N2C(=O)CC(S/C(N)=N/N=C/c3ccnc4ccccc34)C2=O)cc1 (centres undefined)	0.2	26.9	-10.2	18.0	31.1	1.5
C/C(=N\NC(=S)NC1CCCCC1)c1ccc(Cl)c(Cl)c1	.	3.5	.	3.7	23.9	.
COc1cc(C(=O)Nc2nc(-c3ccc(C)cc3)cs2)ccc1OCC(=O)N1CCOCC1	13.3	-11.9	90.8*	6.7	-1.4	6.9
Cc1ccc(Nc2cc(-n3nc(C)cc3C)ncn2)c(C)c1	24.8	8.4	-2.6	.	-6.5	9.1*
O=c1c2ccccc2[nH]c2ccc(F)cc12	14.1	10.0	1.6	-0.4	71.0*	3.2
CC(=O)Oc1cccc(/C=C2\Sc3ccccc3C2=O)c1	.	-10.6	.	25.0	8.1	.
O=C(Nc1nc2ccccc2s1)c1cnccn1	23.6	12.4	-13.2	.	5.8	2.9
C(=N\NC(=Nc1ccccc1)c1ccccn1)/c1ccccn1	1.6	7.1	-32.5	14.8	1.1	0.8
COc1cccc(CNC(=O)CCC2CCCN(C(=O)c3ccc(OC)o3)C2)c1 (centres undefined)	4.2	2.1	3.1	11.6	17.9	-0.6
COc1ccc(-c2nnc(-c3ccc(Br)o3)o2)cc1OC	4.7	-14.3	34.4*	.	1.2	3.4
SMILES	WT yeast gro inh	NCF1 inh	Arbovirus anti	Calb biofilm kill	Hck-Nef inh	RAM inhibit
Cc1c(CCOC(=O)C23CC4CC(CC(C4)C2)C3)sc[n+]1CC#N	-5.7	-9.6	-0.7	8.8	4.4	0.6
O=C(Nc1nc(=S)ss1)c1c(F)cccc1F	78.8*	-12.4	10.7	.	1.1	-0.1
CC(C)C(=O)NC(=S)N(Cc1ccccc1)Cc1ccccc1	32.9	3.1	8.2	11.2	-2.3	1.1
COc1ccc(S(=O)(=O)N2CCN(c3ccccc3OC)CC2)cc1OC	1.4	-3.5	49.5*	.	-0.6	.
CC(Oc1ccc(Cl)cc1Cl)c1nc(-c2ccc(NC(=O)c3ccco3)cc2)no1 (centres undefined)	84.5*	-65.8	-14.3	.	-19.1	4.3
O=C(CCc1ccccc1)NC(=S)Nc1cccc(Br)c1	58.8*	-0.6	-10.7	11.7	2.2	-0.1
CCc1ccccc1NC(=S)N=Nc1c(O)n(C)c2ccc(S(=O)(=O)N3CCOCC3)cc12	72.1*	-11.6	-5.7	14.1	3.2	7.4
Cc1ccc(SCc2nc3ccccc3[nH]2)cc1	26.4	-20.6	5.3	.	1.5	-0.4
CN(C)c1ccc(NC(=O)c2sc(SCC(=O)Nc3nccs3)nc2N)cc1	18.8	-7.1	1.8	.	9.0	3.7
CCOC(=O)c1sc2nc(CC(=O)OC)nc(NCc3ccco3)c2c1C	-10.0	-26.8	-5.8	.	2.3	10.7*
Cc1ccc2ncnc(Nc3ccccc3)c2c1	4.5	-11.8	21.2	6.5	31.7	0.7
Fc1ccc(C2=NN(c3ccccc3)C(c3ccco3)C2)cc1 (centres undefined)	50.2	-15.1	-8.0	24.1	28.9	2.6
COc1ccc(C)cc1NC(=O)C1COc2ccccc2O1 (centres undefined)	7.5	-11.5	49.7*	20.0	12.3	2.2
CC(C)CC(=O)NC(=S)N(Cc1ccccc1)Cc1ccccc1	64.2*	0.8	-16.1	21.7	-2.4	2.4
Cc1ccc(S(=O)(=O)NCCc2nnc3ccc(SCC(=O)Nc4nc5ccccc5s4)nn23)cc1	7.1	-5.5	8.6	10.1	5.0	10.0*
O=C(OCc1nnc(-c2ccccc2)o1)c1ccc(Cl)cc1	-4.0	-12.8	-5.9	7.4	12.7	0.9
O=C1C=C(NCCc2ccccc2)C2(CCCCC2)O1	-20.6	0.6	1.9	22.7	21.3	1.0
O=S(=O)(Cc1cc(-c2ccccc2Cl)no1)c1ccccc1	-6.2	-5.0	-1.3	13.0	-9.4	2.1
CCOc1ccccc1NC(=O)c1cc(-c2ccncc2)nc2c(Cl)cccc12	37.6	39.7*	5.5	32.7	2.8	3.5
O=C(N[C@@H](Cc1c[nH]c2ccccc12)C(=O)O)c1ccc(Cl)cc1	-16.1	-11.6	3.0	-9.8	19.9	8.9*
CCc1ccc(OCc2n[nH]c(=S)n2C(C)CCCC(C)C)cc1 (centres undefined)	59.9*	0.2	-9.4	0.8	3.8	3.7
O=C(NC(=S)Nc1nc2c(s1)CSc1ccccc1-2)c1ccccc1	82.6*	-17.1	-34.4	.	1.5	3.6
COc1ccc(-c2nc3ccccc3c(=O)n2CCN2CCOCC2)cc1	-11.9	-8.3	2.2	.	2.3	1.2
O=[N+]([O-])c1ccc(-c2cn(-c3ccccc3)c(=S)[nH]2)cc1	-7.5	-5.7	-2.8	12.1	2.3	10.5*
CC(=O)Nc1ccc(C(=O)OCc2ccccc2Br)cc1	75.7*	-14.7	7.7	9.7	22.5	8.8*
CNC(=S)N(CCc1c(C)[nH]c2ccc(C)cc12)Cc1cccs1	65.3*	-9.5	-16.8	18.8	17.2	4.1
